In ChEMBL document CHEMBL4765235, “Discovery of N-[Bis(4-methoxyphenyl)methyl]-4-hydroxy-2-(pyridazin-3-yl)pyrimidine-5-carboxamide (MK-8617), an Orally Active Pan-Inhibitor of Hypoxia-Inducible Factor Prolyl Hydroxylase 1-3 (HIF PHD1-3) for the Treatment of Anemia” (J Med Chem, 2016):
pIC50: −log10 of the molar value. The source made the active and inactive calls. No cut-off for these calls is given here.

Experiments:
[1] = Volume of distribution at steady state in rhesus monkey at 1 mg/kg, po or 0.5 mg/kg, iv; type: ADME, organism-based, Macaca mulatta; conditions: in vivo, read-out: Vdss
Method in brief: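 Dog and rhesus monkey dosed 1 mg/kg po and 0.5 mg/kg iv. The iv vehicle was PEG200:12%HPCD:water (30:12:58 v/v/v); the po vehicle was Imwitor:Tween (1:1 w/w). Clearance was measured in plasma. Protein binding was measured in 100% serum.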

[2] = Volume of distribution at steady state in C57BL/6J mouse at 1 mg/kg, po or 0.5 mg/kg, iv; type: ADME, organism-based; conditions: in vivo, read-out: Vdss
Method in brief: (§1)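 C57BL/6J mice dosed 1 mg/kg po and 0.5 mg/kg iv, both in DMSO:PEG400:water (5:40:55, v/v/v).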

Cytochrome P450 2C8 = target: T1, Cytochrome P450 2C8 (Homo sapiens, UniProt P10632); test: Reversible inhibition of CYP2C8 (unknown origin); type: ADME
T1 sequence (P10632 whole entry): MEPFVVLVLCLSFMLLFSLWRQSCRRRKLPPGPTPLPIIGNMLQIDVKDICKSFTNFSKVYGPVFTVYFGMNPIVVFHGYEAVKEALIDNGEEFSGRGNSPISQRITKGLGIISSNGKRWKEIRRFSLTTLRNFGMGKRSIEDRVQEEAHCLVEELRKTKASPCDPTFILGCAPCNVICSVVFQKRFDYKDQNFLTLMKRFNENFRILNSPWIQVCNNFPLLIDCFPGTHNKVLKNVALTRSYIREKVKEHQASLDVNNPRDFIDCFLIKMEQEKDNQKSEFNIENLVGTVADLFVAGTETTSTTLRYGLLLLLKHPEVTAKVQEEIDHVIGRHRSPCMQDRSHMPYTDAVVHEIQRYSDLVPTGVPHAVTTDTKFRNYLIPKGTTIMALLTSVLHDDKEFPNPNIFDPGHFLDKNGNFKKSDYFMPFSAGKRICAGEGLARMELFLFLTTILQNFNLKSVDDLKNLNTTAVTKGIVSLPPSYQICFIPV

[3] = Oral bioavailability in C57BL/6J mouse at 1 mg/kg; type: ADME, organism-based; conditions: in vivo; method in brief: as §1
Mus musculus = species on record: Mus musculus; conditions: C57BL/6, dose 5-15 mg/kg, time 2.0 day
Cytochrome P450 2B6 = target: T2, Cytochrome P450 2B6 (Homo sapiens, UniProt P20813); test: Inhibition of CYP2B6 (unknown origin); type: ADME
T2 sequence (P20813 whole entry): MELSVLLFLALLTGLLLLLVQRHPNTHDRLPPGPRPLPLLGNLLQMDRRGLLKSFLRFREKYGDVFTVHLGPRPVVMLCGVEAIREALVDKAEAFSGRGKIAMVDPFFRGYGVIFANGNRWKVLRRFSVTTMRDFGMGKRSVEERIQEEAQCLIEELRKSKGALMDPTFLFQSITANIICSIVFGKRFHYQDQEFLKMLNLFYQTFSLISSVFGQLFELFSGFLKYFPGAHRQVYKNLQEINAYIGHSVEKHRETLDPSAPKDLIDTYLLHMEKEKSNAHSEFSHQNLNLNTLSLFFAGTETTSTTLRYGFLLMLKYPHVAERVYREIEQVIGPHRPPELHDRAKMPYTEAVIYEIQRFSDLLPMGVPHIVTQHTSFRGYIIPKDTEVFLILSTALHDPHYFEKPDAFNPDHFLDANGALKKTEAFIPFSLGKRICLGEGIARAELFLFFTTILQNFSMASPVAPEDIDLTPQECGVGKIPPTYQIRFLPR

[4] = Cmax in Sprague-Dawley rat at 5 mg/kg, po administered as single dose measured at 6 hrs; type: ADME, organism-based; design: route oral, dose 5 mg/kg, time 6 hrs; conditions: in vivo
[5] = Metabolic stability in dog liver microsomes assessed as metabolic turnover at 10 uM measured after 60 mins in presence of NADPH; type: ADME, Canis lupus familiaris, Microsome; conditions: read-out: Drug metabolism
Method in brief: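 Tritiated compound incubated with liver microsomes with NADPH added; metabolic turnover monitored.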

[6] = In vivo inhibition of HIF-PHD2 in C57BL/6 mouse assessed as serum erythropoietin level at 5 mg/kg, iv measured after 4 hrs; type: functional
Method in brief: (§2)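 Mouse pharmacodynamic EPO assay (MoPED). Compound dosed iv; serum EPO measured 4 hr after dosing and reported in pg/mL. Minimum effective dose is the lowest dose giving EPO elevation.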

[7] = Drug recovery in fasted bile-duct cannulated Sprague-Dawley rat urine assessed as metabolically unchanged parent compound at 5 mg/kg, po using [3H]-labeled compound measured after 48 hrs; type: ADME, organism-based; conditions: in vivo
[8] = Oral bioavailability in rat at 2 mg/kg; type: ADME, organism-based; conditions: in vivo
[9] = Half life in rat at 2 mg/kg, po or 1 mg/kg, iv; type: ADME, organism-based; conditions: in vivo
Cytochrome P450 1A2 = target: T3, Cytochrome P450 1A2 (Homo sapiens, UniProt P05177); test: Inhibition of CYP1A2 (unknown origin); type: ADME
T3 sequence (P05177 whole entry): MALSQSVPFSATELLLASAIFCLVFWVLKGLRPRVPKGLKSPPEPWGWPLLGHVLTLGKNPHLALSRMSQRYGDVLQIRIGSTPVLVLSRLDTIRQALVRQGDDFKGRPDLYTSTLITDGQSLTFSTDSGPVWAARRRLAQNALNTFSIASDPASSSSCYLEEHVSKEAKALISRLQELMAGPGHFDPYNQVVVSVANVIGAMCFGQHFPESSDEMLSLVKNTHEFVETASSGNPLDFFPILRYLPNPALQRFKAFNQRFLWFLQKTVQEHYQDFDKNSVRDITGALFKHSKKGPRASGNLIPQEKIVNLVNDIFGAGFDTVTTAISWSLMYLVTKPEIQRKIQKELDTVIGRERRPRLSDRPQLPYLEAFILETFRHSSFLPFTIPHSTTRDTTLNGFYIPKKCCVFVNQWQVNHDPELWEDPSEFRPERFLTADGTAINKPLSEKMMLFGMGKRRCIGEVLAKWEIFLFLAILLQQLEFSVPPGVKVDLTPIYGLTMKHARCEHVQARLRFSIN

[10] = In vivo inhibition of HIF-PHD2 in C57BL/6 mouse assessed as serum erythropoietin level at 15 mg/kg, iv measured after 4 hrs; type: functional; method in brief: as §2
[11] = Drug metabolism in fasted bile-duct cannulated Sprague-Dawley rat bile assessed as oxidation of parent compound causing metabolite formation at 5 mg/kg, po using [3H]-labeled compound measured after 48 hrs; type: ADME, organism-based; conditions: in vivo
[12] = target: Voltage-gated inwardly rectifying potassium channel KCNH2 (Homo sapiens, UniProt Q12809); test: Inhibition of human ERG
Sequence of Voltage-gated inwardly rectifying potassium channel KCNH2 (Q12809 whole entry): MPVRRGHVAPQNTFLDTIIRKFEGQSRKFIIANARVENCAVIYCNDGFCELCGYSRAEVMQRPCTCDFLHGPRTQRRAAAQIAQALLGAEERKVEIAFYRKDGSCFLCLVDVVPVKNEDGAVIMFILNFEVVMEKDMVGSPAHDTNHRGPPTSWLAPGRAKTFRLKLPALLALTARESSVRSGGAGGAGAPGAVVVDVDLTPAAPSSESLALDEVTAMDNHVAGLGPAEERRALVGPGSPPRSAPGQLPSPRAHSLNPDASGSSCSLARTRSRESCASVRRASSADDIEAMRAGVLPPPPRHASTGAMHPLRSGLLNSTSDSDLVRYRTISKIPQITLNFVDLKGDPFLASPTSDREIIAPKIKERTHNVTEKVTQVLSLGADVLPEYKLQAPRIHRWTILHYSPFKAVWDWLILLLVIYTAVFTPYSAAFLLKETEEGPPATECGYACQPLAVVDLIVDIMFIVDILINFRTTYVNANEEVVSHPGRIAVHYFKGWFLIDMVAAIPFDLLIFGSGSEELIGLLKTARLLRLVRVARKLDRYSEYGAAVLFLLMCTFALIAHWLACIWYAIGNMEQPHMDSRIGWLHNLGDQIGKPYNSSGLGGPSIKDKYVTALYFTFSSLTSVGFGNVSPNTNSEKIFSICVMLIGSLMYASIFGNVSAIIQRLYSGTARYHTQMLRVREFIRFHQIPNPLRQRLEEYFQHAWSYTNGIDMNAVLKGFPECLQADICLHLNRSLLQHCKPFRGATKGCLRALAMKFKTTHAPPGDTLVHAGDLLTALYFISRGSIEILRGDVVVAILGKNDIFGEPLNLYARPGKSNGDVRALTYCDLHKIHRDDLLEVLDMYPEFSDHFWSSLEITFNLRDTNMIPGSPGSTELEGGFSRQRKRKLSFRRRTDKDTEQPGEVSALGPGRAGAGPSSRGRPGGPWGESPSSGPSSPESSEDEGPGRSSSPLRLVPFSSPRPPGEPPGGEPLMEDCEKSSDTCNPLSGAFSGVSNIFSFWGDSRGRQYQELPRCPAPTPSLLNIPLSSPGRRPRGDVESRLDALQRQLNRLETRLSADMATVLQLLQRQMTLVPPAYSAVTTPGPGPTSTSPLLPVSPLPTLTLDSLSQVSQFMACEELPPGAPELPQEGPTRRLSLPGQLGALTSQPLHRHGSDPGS

[13] = Metabolic stability in monkey liver microsomes assessed as metabolic turnover at 10 uM measured after 60 mins in presence of NADPH; type: ADME, Macaca mulatta, Microsome; conditions: rhesus monkey, read-out: Drug metabolism
Method in brief: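 Tritiated compound incubated with rat or monkey liver microsomes supplemented with NADPH; metabolic turnover monitored.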

[14] = Drug metabolism in fasted bile-duct cannulated Sprague-Dawley rat urine assessed as oxidation of parent compound causing metabolite formation at 5 mg/kg, po using [3H]-labeled compound measured after 48 hrs; type: ADME, organism-based; conditions: in vivo
[15] = Drug metabolism in monkey liver microsomes assessed as O-demethylated metabolite formation; type: ADME, Macaca mulatta, Microsome; conditions: rhesus monkey
[16] = Protein binding in rat plasma assessed as unbound fraction at 2 mg/kg, po or 1 mg/kg, iv; type: ADME, organism-based; conditions: read-out: PPB

- Vd [1]: 0.1 L/kg
- Vd [2]: 0.13 L/kg
- pIC50 (Cytochrome P450 2C8): 5.80
- bioavailability [3]: 6.3%
- pIC50 (Cytochrome P450 2B6): < 4.22
- Cmax [4]: 14 µM
- metabolised at 1 h, 10 µM [5]: < 10%
- Drug recovery [7]: < 10%
- bioavailability [8]: 36%
- half-life [9]: 9.3 h
- pIC50 (Cytochrome P450 1A2): < 4.22
- Drug metabolism [11]: Metabolite_Detected
- metabolised at 1 h, 10 µM [13]: < 10%
- Drug metabolism [14]: Metabolite_Detected
- Drug metabolism [15]: Metabolite_Detected
- fraction unbound [16]: 0.006
Structure (SMILES): COc1ccc(C(NC(=O)c2cnc(-c3cccnn3)nc2O)c2ccc(OC)cc2)cc1
- inhibition (Mus musculus): Active
- Activity [6]: 6200 pg/mL
- Activity [10]: 12000 pg/mL
- pIC50 [12]: < 4.52
